Source: publication PMC4651729 (ACS chemical neuroscience, 2015)
Marks after values point to notes of the source that are not given here.

What was measured:
[1] = system: CD1 mice; experiment: radiant heat tail flick analgesia; type: in vivo, mouse; settings: for tail flick analgesia (CI), ED50 / antinociception in vivo (in words): sc; for tail flick analgesia (CI), ED50: 30 min after dosing, mice, 95% CI or ± SEM
[2] = biological target: 6TM/E11 (Mus musculus, UniProt P42866); type: binding; settings: for Ki: read-out: Ki 6TM/E11, [125I]BNtxA 0.1 nM, mouse brain, CTAP, DPDPE, U50,488 blockers at 200 nM
Procedure, shortened: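 Membrane homogenates of whole brain from wild-type mice. Blockers at 200 nM: CTAP for MOR-1, U50,488H for KOR-1 and DPDPE for DOR-1.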

[3] = biological target: mouse DOR-1 (Mus musculus, UniProt P32300); experiment: [125I]BNtxA competition binding, CHO cell membranes, DOR-1; settings: for Ki: read-out: Ki DOR-1, [125I]BNtxA 0.1 nM, CHO membranes, mouse DOR-1; for fold higher DOR-1 affinity than corresponding 14-OH-epoxymorphinan analog: 6 vs 19, 16 vs 1, 17 vs 20; for selectivity for DOR-1 over 6TM/E11 sites: ratio of Ki
Procedure, shortened: (§1)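 Membranes from CHO cells stably expressing the murine receptor clone, with no blockers, were incubated for 90 min at 25 °C in 50 mM potassium phosphate buffer (pH 7.4) with 5 mM MgSO4. Samples were then filtered on glass-fiber filters and washed with ice-cold 50 mM Tris-HCl (pH 7.4). Nonspecific binding was set with levallorphan 8 μM. Ki came from nonlinear regression. The 6TM/E11 comparison used mouse whole-brain membranes with CTAP, U50,488H and DPDPE, each at 200 nM.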

[4] = biological target: mouse MOR-1 (Mus musculus, UniProt P42866); experiment: [125I]BNtxA competition binding, CHO cell membranes, MOR-1; settings: for Ki: read-out: Ki MOR-1, [125I]BNtxA 0.1 nM, CHO membranes, mouse MOR-1; for fold higher MOR-1 affinity than corresponding 14-OH-epoxymorphinan analog: 6 vs 19, 16 vs 1, 17 vs 20; for selectivity for MOR-1 over 6TM/E11 sites: ratio of Ki
Procedure, shortened: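 Mouse MOR-1 clone stably expressed in CHO cells; membranes incubated 90 min at 25 °C in 50 mM potassium phosphate buffer, pH 7.4, with 5 mM MgSO4, no blockers. Filtration through glass-fibre filters, three washes with ice-cold 50 mM Tris-HCl, pH 7.4. Nonspecific binding with 8 μM levallorphan, subtracted from total. Ki by nonlinear regression. Protein measured by Lowry method.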

[5] = system: CD1 mice; settings: cited from earlier work
[6] = biological target: mouse KOR-1 (Mus musculus, UniProt P33534); experiment: [125I]BNtxA competition binding, CHO cell membranes, KOR-1; settings: for Ki: read-out: Ki KOR-1, [125I]BNtxA 0.1 nM, CHO membranes, mouse KOR-1; for fold higher KOR-1 affinity than corresponding 14-OH-epoxymorphinan analog: 6 vs 19, 16 vs 1, 17 vs 20; for selectivity for KOR-1 over 6TM/E11 sites: ratio of Ki
Procedure, shortened: as §1

[7] = system: mice; experiment: conditioned place preference/aversion; type: in vivo, mouse; settings: 2 days; 16 1 mg/kg sc, morphine 10 mg/kg ip, U50,488 30 mg/kg ip, cocaine 10 mg/kg sc

Structure (SMILES) | tail flick analgesia (CI), ED50 [1] | Ki [2] | Ki [3] | Ki [4] | antinociception ED50 ([5]; introduction) | Ki [6] | antinociception in vivo (in words) ([1]; tail flick) | fold higher DOR-1 affinity than corresponding 14-OH-epoxymorphinan analog [3] | fold higher MOR-1 affinity than corresponding 14-OH-epoxymorphinan analog [4] | fold higher KOR-1 affinity than corresponding 14-OH-epoxymorphinan analog [6] | fold higher analgesic potency than morphine ([1]; tail flick, systemic (sc)) | selectivity for DOR-1 over 6TM/E11 sites [3] | selectivity for MOR-1 over 6TM/E11 sites [4] | selectivity for KOR-1 over 6TM/E11 sites [6] | fold lower 6TM/E11 affinity than 1 ([2]; compared with 1) | fold lower 6TM/E11 affinity than 20 ([2]; compared with 20) | place conditioning response to drug alone [7] | tail flick analgesia, ED50 [5]
O=C(N[C@@H]1CC[C@@]2(O)[C@H]3Cc4ccc(O)c5c4[C@@]2(CCN3CC2CC2)[C@H]1O5)c1cccc(I)c1 [Compound 1, 3-Iodobenzoyl-β-naltrexamine, reference compound] | 0.39 (0.15, 0.58) mg/kg | 0.16 ± 0.04 nM | 0.24 ± 0.05 nM | 0.11 ± 0.02 nM | 0.39 mg/kg | 0.03 ± 0.001 nM | – | – | – | – | – | – | – | – | – | – | – | –
COc1ccc2c3c1O[C@H]1[C@H](NC(=O)c4cccc(I)c4)C=C[C@H]4[C@@H](C2)N(C)CC[C@@]341 [Compound 5, 17-Methyl-3-methoxy-4,5α-epoxy-7,8-en-6-β-[(3′-iodo)-benzamido]-morphinan] | >10 mg/kg | 61 ± 7.7 nM | 49 ± 6.4 nM | 1.2 ± 0.48 nM | – | 10 ± 3.5 nM | – | – | – | – | – | – | – | – | – | – | – | –
CN1CC[C@]23c4c5ccc(O)c4O[C@H]2[C@H](NC(=O)c2cccc(I)c2)C=C[C@H]3[C@H]1C5 [Compound 6, 17-Methyl-3-hydroxy-4,5α-epoxy-7,8-en-6-β-[(3′-iodo)-benzamido]-morphinan] | 6.31 (4.6, 8.5) mg/kg | 27 ± 18 nM | 0.88 ± 0.08 nM | 0.037 ± 0.0051 nM | – | 0.21 ± 0.046 nM | potent antinociception | 3 fold | 26 fold | 224 fold | – | – | – | – | – | – | – | –
O=C(N[C@@H]1C=C[C@H]2[C@H]3Cc4ccc(O)c5c4[C@@]2(CCN3CCc2ccccc2)[C@H]1O5)c1cccc(I)c1 [Compound 15, 17-Phenethyl-3-hydroxy-4,5α-epoxy-7,8-en-6-β-[(3′-iodo)-benzamido]-morphinan] | 1.3 (1.03, 2.2) mg/kg | 14 ± 3.2 nM | 0.13 ± 0.032 nM | 0.088 ± 0.028 nM | – | 0.14 ± 0.022 nM | – | – | – | – | ~ 3 fold | 108 fold | 159 fold | 100 fold | – | – | – | –
C=CCN1CC[C@]23c4c5ccc(O)c4O[C@H]2[C@H](NC(=O)c2cccc(I)c2)C=C[C@H]3[C@H]1C5 [Compound 17, 17-Allyl-3-hydroxy-4,5α-epoxy-7,8-en-6-β-[(3′-iodo)benzamido]-morphinan] | 0.53 (0.45, 0.59) mg/kg | 0.78 ± 0.1 nM | 0.39 ± 0.0041 nM | 0.034 ± 0.006 nM | – | 0.022 ± 0.0043 nM | equipotent to both 1 and 20 | 6.7 fold | 6.5 fold | 3.6 fold | – | 2 fold | 23 fold | 35 fold | 4.9 fold | 3.1 fold | – | –
COC(=O)[C@H]1[C@@H](OC(=O)c2ccccc2)C[C@@H]2CC[C@H]1N2C [cocaine, reference compound] | – | – | – | – | – | – | – | – | – | – | – | – | – | – | – | – | significant place preference | –
CN1CC[C@]23c4c5ccc(O)c4O[C@H]2[C@@H](O)C=C[C@H]3[C@H]1C5 [morphine, reference compound] | – | – | – | – | – | – | – | – | – | – | – | – | – | – | – | – | significant conditioned place preference | 4.96 ± 0.96^f mg/kg
